How the values were obtained:
Mus musculus [1] = assay: Antiinflammatory activity in delayed type hypersensitivity mouse model assessed as inhibition of granuloma wet weight at 100 mg/kg, sc
Mus musculus [2] = assay: Antiinflammatory activity in delayed type hypersensitivity mouse model assessed as inhibition of granuloma dry weight at 100 mg/kg, sc
Rattus norvegicus = assay: Antiresorptive activity in thyroidparathyroidectomized sc dosed rat assessed as inhibition of 1,25-dihydroxyvitamin D3-induced hypercalcemia; format: functional
Method in brief: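 In vivo bone resorption was driven by 1,25-dihydroxyvitamin D3, which induced hypercalcemia in thyroparathyroidectomized (TPTX) rats. ED50 values for inhibition of resorption were determined following an earlier published method.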

**Q.** What does the source list for `O=C1NC(=S)SC1C(c1ccccc1Cl)C(P(=O)(O)O)P(=O)(O)O` (stereo not drawn)?
**A.** inhibition in vivo at 100 mg/kg (Mus musculus [1]): 38%; inhibition in vivo at 100 mg/kg (Mus musculus [2]): 44%; ED50 (Rattus norvegicus): 0.08 mg/kg

**Q.** What does the source list for `O=[N+]([O-])c1ccc(/C=C(\c2nc3ccccc3s2)C(P(=O)(O)O)P(=O)(O)O)cc1`?
**A.** inhibition in vivo at 100 mg/kg (Mus musculus [1]): 8%; inhibition in vivo at 100 mg/kg (Mus musculus [2]): 10%; ED50 (Rattus norvegicus): 0.115 mg/kg

**Q.** For `O=P(O)(O)C(/C(=C/c1ccc(Cl)cc1)c1nc2ccccc2s1)P(=O)(O)O`, which ED50 (Rattus norvegicus) is on record?
**A.** 0.118 mg/kg

**Q.** Which inhibition in vivo at 100 mg/kg (Mus musculus [1]) does the source give for `Cc1ccc(C(C(C#N)c2nc3ccccc3s2)C(P(=O)(O)O)P(=O)(O)O)cc1` (stereo not drawn) here?
**A.** 36%

**Q.** What about the inhibition in vivo at 100 mg/kg (Mus musculus [2]) of the same molecule?
**A.** 38%

**Q.** What about the ED50 (Rattus norvegicus) of the same molecule?
**A.** 0.11 mg/kg

**Q.** What does the source list for `N#CC(c1nc2ccccc2s1)C(c1ccccc1[N+](=O)[O-])C(P(=O)(O)O)P(=O)(O)O` (stereo not drawn)?
**A.** inhibition in vivo at 100 mg/kg (Mus musculus [1]): 48%; inhibition in vivo at 100 mg/kg (Mus musculus [2]): 51%; ED50 (Rattus norvegicus): 0.105 mg/kg

**Q.** Which results are given for `O=C1NC(=S)SC1C(c1ccccc1[N+](=O)[O-])C(P(=O)(O)O)P(=O)(O)O` (stereo not drawn)?
**A.** inhibition in vivo at 100 mg/kg (Mus musculus [1]): 42%; inhibition in vivo at 100 mg/kg (Mus musculus [2]): 46%; ED50 (Rattus norvegicus): 0.088 mg/kg

**Q.** What does the source list for `CN(C)c1ccc(/C=C(\c2nc3ccccc3s2)C(P(=O)(O)O)P(=O)(O)O)cc1`?
**A.** inhibition in vivo at 100 mg/kg (Mus musculus [1]): 14%; inhibition in vivo at 100 mg/kg (Mus musculus [2]): 19%; ED50 (Rattus norvegicus): 0.11 mg/kg

**Q.** With `O=[N+]([O-])c1ccccc1/C=C(\c1nc2ccccc2s1)C(P(=O)(O)O)P(=O)(O)O` as the molecule, how does the inhibition in vivo at 100 mg/kg (Mus musculus [1]) read?
**A.** 8%

**Q.** What about the inhibition in vivo at 100 mg/kg (Mus musculus [2]) of the same molecule?
**A.** 11%

**Q.** What about the ED50 (Rattus norvegicus) of the same molecule?
**A.** 0.135 mg/kg

**Q.** How did the inhibition in vivo at 100 mg/kg (Mus musculus [1]) turn out when `N#CC(c1nc2ccccc2s1)C(c1ccccc1Cl)C(P(=O)(O)O)P(=O)(O)O` (stereo not drawn) was run?
**A.** 50%

**Q.** What about the inhibition in vivo at 100 mg/kg (Mus musculus [2]) of the same molecule?
**A.** 41%

**Q.** What about the ED50 (Rattus norvegicus) of the same molecule?
**A.** 0.09 mg/kg

**Q.** Which results are given for `O=C1NC(=S)SC1C(c1ccccc1)C(P(=O)(O)O)P(=O)(O)O` (stereo not drawn)?
**A.** inhibition in vivo at 100 mg/kg (Mus musculus [1]): 46%; inhibition in vivo at 100 mg/kg (Mus musculus [2]): 39%; ED50 (Rattus norvegicus): 0.077 mg/kg

**Q.** With `CN(C)c1ccc(C(C2SC(=S)NC2=O)C(P(=O)(O)O)P(=O)(O)O)cc1` (stereo not drawn) as the molecule, how does the inhibition in vivo at 100 mg/kg (Mus musculus [1]) read?
**A.** 52%

**Q.** And the inhibition in vivo at 100 mg/kg (Mus musculus [2])?
**A.** 55%

**Q.** What about the ED50 (Rattus norvegicus) of the same molecule?
**A.** 0.07 mg/kg

**Q.** With `N#CC(c1nc2ccccc2s1)C(c1ccc(Cl)cc1)C(P(=O)(O)O)P(=O)(O)O` (stereo not drawn) as the molecule, how does the inhibition in vivo at 100 mg/kg (Mus musculus [1]) read?
**A.** 52%

**Q.** And the inhibition in vivo at 100 mg/kg (Mus musculus [2])?
**A.** 53%

**Q.** And the ED50 (Rattus norvegicus)?
**A.** 0.09 mg/kg

**Q.** With `O=C1NC(=S)SC1C(c1ccc([N+](=O)[O-])cc1)C(P(=O)(O)O)P(=O)(O)O` (stereo not drawn) as the molecule, how does the inhibition in vivo at 100 mg/kg (Mus musculus [1]) read?
**A.** 43%

**Q.** And the inhibition in vivo at 100 mg/kg (Mus musculus [2])?
**A.** 46%

**Q.** What about the ED50 (Rattus norvegicus) of the same molecule?
**A.** 0.085 mg/kg

**Q.** Which results are given for `CN(C)c1ccc(C(C(C#N)c2nc3ccccc3s2)C(P(=O)(O)O)P(=O)(O)O)cc1` (stereo not drawn)?
**A.** inhibition in vivo at 100 mg/kg (Mus musculus [1]): 53%; inhibition in vivo at 100 mg/kg (Mus musculus [2]): 58%; ED50 (Rattus norvegicus): 0.08 mg/kg

**Q.** `N#CC(c1nc2ccccc2s1)C(c1ccc([N+](=O)[O-])cc1)C(P(=O)(O)O)P(=O)(O)O` (stereo not drawn) was tested. Which inhibition in vivo at 100 mg/kg (Mus musculus [1]) did it give?
**A.** 50%

**Q.** What about the inhibition in vivo at 100 mg/kg (Mus musculus [2]) of the same molecule?
**A.** 38%

**Q.** What about the ED50 (Rattus norvegicus) of the same molecule?
**A.** 0.095 mg/kg

**Q.** How did the ED50 (Rattus norvegicus) turn out when `O=P(O)(O)C(/C(=C/c1ccccc1Cl)c1nc2ccccc2s1)P(=O)(O)O` was run?
**A.** 0.105 mg/kg

**Q.** `O=C1NC(=S)SC1C(c1ccccc1O)C(P(=O)(O)O)P(=O)(O)O` (stereo not drawn) was tested. Which inhibition in vivo at 100 mg/kg (Mus musculus [1]) did it give?
**A.** 54%

**Q.** And the inhibition in vivo at 100 mg/kg (Mus musculus [2])?
**A.** 51%

**Q.** And the ED50 (Rattus norvegicus)?
**A.** 0.078 mg/kg

**Q.** With `Cc1ccc(/C=C(\c2nc3ccccc3s2)C(P(=O)(O)O)P(=O)(O)O)cc1` as the molecule, how does the inhibition in vivo at 100 mg/kg (Mus musculus [1]) read?
**A.** 6%

**Q.** And the inhibition in vivo at 100 mg/kg (Mus musculus [2])?
**A.** 13%

**Q.** What about the ED50 (Rattus norvegicus) of the same molecule?
**A.** 0.125 mg/kg

**Q.** For `NCCC(O)(P(=O)(O)O)P(=O)(O)O` [PAMIDRONIC ACID], which ED50 (Rattus norvegicus) is on record?
**A.** 0.085 mg/kg

**Q.** With `O=P(O)(O)C(O)(Cc1cccnc1)P(=O)(O)O` [RISEDRONIC ACID] as the molecule, how does the inhibition in vivo at 100 mg/kg (Mus musculus [1]) read?
**A.** 48%

**Q.** What about the inhibition in vivo at 100 mg/kg (Mus musculus [2]) of the same molecule?
**A.** 44%

Source: ChEMBL document CHEMBL1141659, “Synthesis, properties, and perspectives of gem-diphosphono substituted-thiazoles” (2008)
